# Measurements published in ChEMBL document CHEMBL1131460, “2-substituted (2SR)-2-amino-2-((1SR,2SR)-2-carboxycycloprop-1-yl)glycines as potent and selective antagonists of group II metabotropic glutamate receptors. 2. Effects of aromatic substitution, pharmacological characterization, and bioavailability” (J Med Chem, 1998).
# Experiments:
# [1] = Clearance rate in rat plasma when administered intraperitoneally at a dose of 10 mg/kg; type: ADME, organism-based; parameters: dose 10 mg/kg, route intraperitoneal; settings: ip, read-out: Clp (converted)
# Summary of the method: (§1)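 Male Fischer 344 rats were dosed at 10 mg/kg iv, 10 mg/kg ip, or 10 or 100 mg/kg po, with five rats per route and dose. One rat was sampled for blood and brain at each time: 0.25, 0.5, 1, 2 and 4 h after iv/ip, and 0.5, 1, 2, 4 and 6 h after po. Plasma and brain homogenates were derivatized, extracted and quantified by negative-ion chemical ionization GCMS (LOQ 100 pg/mL plasma, 1 ng/g brain).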
# Rattus norvegicus [2] = assay: Area under curve was evaluated in rat plasma when administered intraperitoneally at a dose of 10 mg/kg for 4 or 6 hours; type: ADME, organism-based; parameters: dose 10 mg/kg, route intraperitoneal; settings: in vivo, ip; summary of the method: as §1
# [3] = Plasma concentration after 0.5 hr at a dose of 100 mg/kg when administered perorally; settings: po
# Rattus norvegicus [4] = assay: Bioavailability was evaluated in rat plasma when administered intravenously at a dose of 10 mg/kg; <Tr>; type: ADME, organism-based; settings: in vivo, iv
# Rattus norvegicus [5] = assay: Area under curve was evaluated in rat brain when administered intraperitoneally at a dose of 10 mg/kg for 4 or 6 hours; type: ADME, organism-based; parameters: dose 10 mg/kg, route intraperitoneal; settings: in vivo, ip
# in vivo [6] = settings: plasma, ip, 10 mg/kg
# [7] = Brain concentration after 6 hr at a dose of 100 mg/kg when administered perorally; settings: po
# [8] = Brain concentration after 4 hr at a dose of 10 mg/kg when administered intravenously; settings: iv
# [9] = Brain concentration after 2 hr at a dose of 100 mg/kg when administered perorally; settings: po
# [10] = Maximum concentration achieved in rat plasma when administered perorally at a dose of 100 mg/kg; type: ADME, organism-based; parameters: dose 100 mg/kg, route oral; settings: po
# Summary of the method: (§2)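 Male Fischer 344 rats dosed iv or ip at 10 mg/kg, or orally at 10 or 100 mg/kg; five rats per route and dose. Blood and brain taken from one rat per time point (0.25, 0.5, 1, 2, 4 h after iv/ip; 0.5, 1, 2, 4, 6 h after po). Plasma and brain homogenates derivatized, extracted, assayed by negative-ion chemical ionization GCMS (LOQ 100 pg/mL plasma, 1 ng/g brain).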
# [11] = Plasma concentration after 1 hr at a dose of 10 mg/kg when administered perorally; settings: po
# [12] = Brain concentration after 0.5 hr at a dose of 10 mg/kg when administered intravenously; settings: iv
# Rattus norvegicus [13] = assay: Area under curve was evaluated in rat brain when administered intraperitoneally at a dose of 10 mg/kg for infinite hours; type: ADME, organism-based; parameters: time infinity, dose 10 mg/kg, route intraperitoneal; settings: in vivo, ip
# Rattus norvegicus [14] = assay: Area under curve was evaluated in rat plasma when administered intravenously at a dose of 10 mg/kg for 4 or 6 hours; type: ADME, organism-based; parameters: dose 10 mg/kg, route intravenous; settings: in vivo, iv; summary of the method: as §1
# [15] = Plasma concentration after 0.5 hr at a dose of 10 mg/kg when administered perorally; settings: po
# Rattus norvegicus [16] = assay: Area under curve was evaluated in rat brain when administered intravenously at a dose of 10 mg/kg for 4 or 6 hours; type: ADME, organism-based; parameters: dose 10 mg/kg, route intravenous; settings: in vivo, iv
# [17] = Brain concentration after 4 hr at a dose of 100 mg/kg when administered perorally; settings: po
# Rattus norvegicus [18] = assay: Area under curve was evaluated in rat plasma when administered perorally at a dose of 10 mg/kg for 4 or 6 hours; type: ADME, organism-based; parameters: dose 10 mg/kg, route oral; settings: in vivo, po; summary of the method: as §1
# [19] = Time of maximum concentration achieved in rat plasma when administered perorally at a dose of 100 mg/kg; type: ADME, organism-based; parameters: dose 100 mg/kg, route oral; settings: po; summary of the method: as §2
# [20] = Plasma concentration after 4 hr at a dose of 100 mg/kg when administered perorally; settings: po
# [21] = Time of maximum concentration achieved in rat plasma when administered intravenously at a dose of 10 mg/kg; type: ADME, organism-based; parameters: dose 10 mg/kg, route intravenous; settings: iv; summary of the method: as §2
# [22] = Brain concentration after 2 hr at a dose of 10 mg/kg when administered intraperitoneally; settings: ip
# in vivo [23] = settings: brain, ip, 10 mg/kg
# [24] = Brain concentration after 4 hr at a dose of 10 mg/kg when administered perorally; settings: po
# [25] = Time of maximum concentration achieved in rat plasma when administered perorally at a dose of 10 mg/kg; type: ADME, organism-based; parameters: dose 10 mg/kg, route oral; settings: po; summary of the method: as §2
# [26] = Brain concentration after 2 hr at a dose of 10 mg/kg when administered intravenously; settings: iv
# [27] = Brain concentration after 0.5 h at a dose of 10 mg/kg when administered intraperitoneally; settings: ip
# [28] = Half-life in rat plasma when administered intraperitoneally at a dose of 10 mg/kg; type: ADME, organism-based; parameters: dose 10 mg/kg, route intraperitoneal; settings: ip; summary of the method: as §1
# [29] = Brain concentration after 2 hr at a dose of 10 mg/kg when administered perorally; settings: po
# Rattus norvegicus [30] = assay: Area under curve was evaluated in rat brain when administered perorally at a dose of 100 mg/kg for 4 or 6 hours; type: ADME, organism-based; parameters: dose 100 mg/kg, route oral; settings: in vivo, po
# [31] = Time of maximum concentration achieved in rat brain when administered perorally at a dose of 100 mg/kg; type: ADME, organism-based; parameters: dose 100 mg/kg, route oral; settings: po; summary of the method: as §2
# [32] = Plasma concentration after 2 hr at a dose of 100 mg/kg when administered perorally; settings: po
# Rattus norvegicus [33] = assay: Area under curve was evaluated in rat plasma when administered intraperitoneally at a dose of 10 mg/kg for infinite hours; type: ADME, organism-based; parameters: time infinity, dose 10 mg/kg, route intraperitoneal; settings: in vivo, ip; summary of the method: as §1
# [34] = Time of maximum concentration achieved in rat brain when administered intravenously at a dose of 10 mg/kg; type: ADME, organism-based; parameters: dose 10 mg/kg, route intravenous; settings: iv; summary of the method: as §2
# [35] = Brain concentration after 0.5 h at a dose of 100 mg/kg when administered perorally; settings: po
# Rattus norvegicus [36] = assay: Volume of distribution in rat plasma when administered intravenously at a dose of 10 mg/kg; settings: in vivo, iv
# [37] = Time of maximum concentration achieved in rat plasma when administered intraperitoneally at a dose of 10 mg/kg; type: ADME, organism-based; parameters: dose 10 mg/kg, route intraperitoneal; settings: ip; summary of the method: as §2
# [38] = Plasma concentration after 0.5 hr at a dose of 10 mg/kg when administered intraperitoneally; settings: ip
# [39] = Volume of distribution in rat plasma when administered intraperitoneally at a dose of 10 mg/kg; settings: ip
# [40] = Brain concentration after 1 hr at a dose of 10 mg/kg when administered intraperitoneally; settings: ip
# Rattus norvegicus [41] = assay: Area under curve was evaluated in rat brain when administered perorally at a dose of 10 mg/kg for 4 or 6 hours; type: ADME, organism-based; parameters: dose 10 mg/kg, route oral; settings: in vivo, po
# [42] = Maximum concentration achieved in rat plasma when administered perorally at a dose of 10 mg/kg; type: ADME, organism-based; parameters: dose 10 mg/kg, route oral; settings: po; summary of the method: as §2
# Rattus norvegicus [43] = assay: Area under curve was evaluated in rat plasma when administered perorally at a dose of 100 mg/kg for infinite hours; type: ADME, organism-based; parameters: time infinity, dose 100 mg/kg, route oral; settings: in vivo, po; summary of the method: as §1
# [44] = Plasma concentration after 1 hr at a dose of 10 mg/kg when administered intravenously; settings: iv
# [45] = Clearance rate in rat plasma when administered intravenously at a dose of 10 mg/kg; type: ADME, organism-based; parameters: dose 10 mg/kg, route intravenous; settings: iv, read-out: Clp (converted); summary of the method: as §1
# [46] = Plasma concentration after 2 hr at a dose of 10 mg/kg when administered intravenously; settings: iv
# [47] = Half-life in rat plasma when administered perorally at a dose of 10 mg/kg; type: ADME, organism-based; parameters: dose 10 mg/kg, route oral; settings: po; summary of the method: as §1
# in vivo [48] = settings: plasma, iv, 10 mg/kg
# Rattus norvegicus [49] = assay: Area under curve was evaluated in rat plasma when administered intravenously at a dose of 10 mg/kg for infinite hours; type: ADME, organism-based; parameters: time infinity, dose 10 mg/kg, route intravenous; settings: in vivo, iv; summary of the method: as §1
smiles,measurement,setting,value
N[C@](CC1c2ccccc2Oc2ccccc21)(C(=O)O)[C@H]1C[C@@H]1C(=O)O,CL/F,[1],13 mL/min/kg
same,AUC,Rattus norvegicus [2],12700 ng·h/mL
same,concentration at 0.5 h,[3],197 ng/mL
same,Bioavailabiility,Rattus norvegicus [4],<Tr>
same,AUC,Rattus norvegicus [5],774 ng·h/mL
same,concentration at 0.25 h,in vivo [6],14300 ng/mL
same,concentration at 6 h,[7],29.6 ng/g
same,concentration at 4 h,[8],145 ng/g
same,concentration at 2 h,[9],23.9 ng/g
same,Cmax,[10],475 ng/mL
same,concentration at 1 h,[11],48.3 ng/mL
same,concentration at 0.5 h,[12],243 ng/g
same,AUC,Rattus norvegicus [13],1790 ng·h/mL
same,AUC,Rattus norvegicus [14],8370 ng·h/mL
same,concentration at 0.5 h,[15],64.1 ng/mL
same,AUC,Rattus norvegicus [16],701 ng·h/mL
same,concentration at 4 h,[17],20.1 ng/g
same,AUC,Rattus norvegicus [18],217 ng·h/mL
same,Tmax,[19],60 min
same,concentration at 4 h,[20],95.5 ng/mL
same,Tmax,[21],15 min
same,concentration at 2 h,[22],202 ng/g
same,concentration at 0.25 h,in vivo [23],211 ng/g
same,concentration at 4 h,[24],7.4 ng/g
same,Tmax,[25],30 min
same,concentration at 2 h,[26],177 ng/g
same,concentration at 0.5 h,[27],246 ng/g
same,half-life,[28],26.4 min
same,concentration at 2 h,[29],3 ng/g
same,AUC,Rattus norvegicus [30],120 ng·h/mL
same,Tmax,[31],360 min
same,concentration at 2 h,[32],420 ng/mL
same,AUC,Rattus norvegicus [33],12800 ng·h/mL
same,Tmax,[34],30 min
same,concentration at 0.5 h,[35],5.1 ng/g
same,Vd,Rattus norvegicus [36],0.83 L/kg
same,Tmax,[37],15 min
same,concentration at 0.5 h,[38],10700 ng/mL
same,Vd,[39],0.49 L/kg
same,concentration at 1 h,[40],235 ng/g
same,AUC,Rattus norvegicus [41],26.4 ng·h/mL
same,Cmax,[42],64.1 ng/mL
same,AUC,Rattus norvegicus [43],1660 ng·h/mL
same,concentration at 1 h,[44],2440 ng/mL
same,clearance,[45],19.8 mL/min/kg
same,concentration at 2 h,[46],845 ng/mL
same,half-life,[47],158 min
same,concentration at 0.25 h,in vivo [48],12000 ng/mL
same,AUC,Rattus norvegicus [49],8400 ng·h/mL
